A selection: hits, their analogues and other compounds. The true share with any hit is near 2.2%.
697 NFkB inh = inhibitors of PMA/ionomycin-induced NF-kB reporter, 697 cells, primary screen, B-cell NF-kB inhibitor project, cell-based, luminescence, uHTS; 330,000 compounds, 0.33% hits; inhibition, % at 4 µM; 697 B-cell NF-kB luciferase reporter, 16 h; AID 435022, 2010; in the data active = inhibition above about 35%
miR122 inh = miR-122 Renilla sensor signal increase in Huh7, primary screen, miR-122 inhibitor project, cell-based, single point, plate reader | Huh7 miR-122 Renilla luciferase sensor, 48 h; neutral wells = 0, positive control = 100 | 340,000 compounds, 0.3% hits | activation (reporter increase), % at 12.5 µM;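 active = mean replicate activation score at least 90 and every replicate individually at or above 90; inconclusive = only one of the two criteria met; inactive = neither criterion met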;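 also: higher luciferase means less miR-122 activity so hits act as miR-122 inhibitors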
NR2E3 ag-1 = NR2E3 agonists in two-hybrid cells, primary screen, cell-based, luminescence, CHO-S, Gal4-NCOR/VP16-NR2E3 | Photoreceptor-specific nuclear receptor (Homo sapiens), Q9Y5X4 | luciferase | inhibition of corepressor binding, % at 3.98 µM | 360,000 compounds, 0.35% hits | AID 602229, 2012;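 active = inhibition above the mean of all tested compounds plus 3 SD, cut at about 70% in these data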;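 also: higher means lower luciferase signal from less NR2E3 corepressor binding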
Jurkat NFkB inh = inhibitors of induced NF-kB luciferase reporter, primary screen, TCR NF-kB activation inhibitor project, cell-based, luminescence, uHTS. Jurkat, PMA/ionomycin-induced NF-kB luciferase reporter. inhibition, % at 4 µM. 330,000 compounds, 0.53% hits. AID 435003, 2010; in the data active = inhibition above about 50%
FGF22 binding = binders of human FGF22 protein, primary screen, FGF22 synaptogenesis inhibitor project, biophysical, thermal shift, single point. activity (Tm shift, normalised), % at 9.99 µM. recombinant FGF22 thermal shift, SYPRO orange fluorescence; percent of sucrose octasulfate shift, DMSO zero. 340,000 compounds, 1.5% hits. AID 651658, 2012;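 active = mean Tm shift, scaled 0 neutral to 100 positive control, at about 1.3% or above, every replicate too, limit read from the data; inconclusive = no clear call, values can overlap the other calls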
Target sequence (Q9HCT0 whole entry, looked up): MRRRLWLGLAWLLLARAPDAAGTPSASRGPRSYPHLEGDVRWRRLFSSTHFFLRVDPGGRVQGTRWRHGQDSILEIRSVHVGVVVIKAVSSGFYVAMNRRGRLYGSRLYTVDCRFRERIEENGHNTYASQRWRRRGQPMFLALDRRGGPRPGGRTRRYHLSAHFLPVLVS
NR2E3 ag-2 = inhibitors of NR2E3-RetCOR corepressor binding, primary screen, NR2E3 agonist project, biochemical, TR-FRET, GST-NR2E3, biotin-RetCOR; Photoreceptor-specific nuclear receptor (Homo sapiens), Q9Y5X4; 1536-well; inhibition of corepressor binding, % at 4.78 µM; 320,000 compounds, 0.12% hits; AID 2300, 2010;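 active = percent inhibition above the cutoff of mean plus 3 SD of all tested compounds, set per screening campaign, cut at about 20% in these data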
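Test system – NR2E3–RetCOR corepressor complex · Quantity – NR2E3 fusion 1.35 nM · Buffer or medium – Tris pH 7.5 · Incubation – Compound–protein incubation for 5 h at 4 °C · Technique – TR-FRET, Eu(K)-anti-GST donor, streptavidin-D2 acceptor, ex 340, em 617/671 nm · Evaluation – percent inhibition of 671/617 nm emission ratio versus biotin and DMSO controls · Plate – 1536-well format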
Jurkat NFkB conf = PMA/ionomycin-induced NF-kB reporter inhibitors, Jurkat retest, confirmation, T-cell NF-kB inhibitor project, cell-based, luminescence, single concentration; shares compounds with Jurkat NFkB inh; Jurkat NF-kB luciferase, 16 h; inhibition, % at 4 µM; 2,700 compounds, 27% hits; AID 435020, 2010;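 active = inhibition reaching about 45% at 4 µM in either replicate, limit read from the data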
Each line names hits and unclear results; the compound was inactive in the other large screens (follow-up assays come after a bar, where shown).

CCc1ccc(C2=NN(S(C)(=O)=O)C(c3cccs3)C2)cc1 (stereo not given)	none (no result: FGF22 binding) | Jurkat NFkB conf inactive
COC(=O)[C@H]1Cc2c([nH]c3ccccc23)[C@H](c2ccccc2)N1	none
CN(C)CC(=O)Nc1ccc2c(c1)[C@H]1C[C@@H](CC(=O)NCc3ccccn3)O[C@H](CO)[C@H]1O2	none (no result: 697 NFkB inh, NR2E3 ag-1, Jurkat NFkB inh, NR2E3 ag-2)
C/C=C/c1cnc2c(c1)C(=O)N([C@@H](C)CO)C[C@H](C)[C@H](CN(C)C(=O)c1ccc3c(c1)OCO3)O2	none (no result: 697 NFkB inh, NR2E3 ag-1, Jurkat NFkB inh, NR2E3 ag-2)
COc1ccc(-c2c(-c3cc(OC)c(OC)c(OC)c3)noc2C)cn1	Jurkat NFkB inh 66 (no result: miR122 inh, FGF22 binding) | Jurkat NFkB conf inactive
COc1ccc(N=Nc2cc(C)ccc2O)cc1	none (no result: miR122 inh) | Jurkat NFkB conf inactive
CCCCCn1c(=O)[nH]c2cc(C(=O)NC3CCN(Cc4ccccc4)CC3)ccc2c1=O	Jurkat NFkB inh 51.1 | Jurkat NFkB conf inactive
CCC(=O)NC[C@@H]1[C@H](c2ccc(-c3cccc(F)c3)cc2)[C@H](CO)N1C(=O)CC	none (no result: 697 NFkB inh, NR2E3 ag-1, Jurkat NFkB inh, NR2E3 ag-2)
NC(=S)N=Nc1c(O)n(Cc2ccc(Br)cc2)c2ccccc12	Jurkat NFkB inh 60 (no result: miR122 inh, FGF22 binding) | Jurkat NFkB conf inactive
CCCC(=O)Nc1ccc2c(c1)C(=O)N(C)C[C@H](OC)[C@@H](C)CN(CC1CCOCC1)[C@@H](C)CO2	none (no result: 697 NFkB inh, NR2E3 ag-1, Jurkat NFkB inh, FGF22 binding, NR2E3 ag-2)
Cc1c(C(=O)N/N=C/c2ccc(N(C)C)cc2)[nH]c2ccc(Cl)cc12	Jurkat NFkB inh 50.4 (no result: miR122 inh) | Jurkat NFkB conf inactive
Cc1ccc(/C=N/NC(=O)c2cc(-c3cccnc3)nc3ccccc23)cc1	Jurkat NFkB inh 63, FGF22 binding 43 (no result: miR122 inh) | Jurkat NFkB conf inactive
C[C@@H]1CN([C@@H](C)CO)S(=O)(=O)c2ccc(C#CC3CCCC3)cc2O[C@@H]1CN(C)C(=O)Cc1ccccc1	none (no result: 697 NFkB inh, NR2E3 ag-1, Jurkat NFkB inh, NR2E3 ag-2)
COCC(=O)N1[C@@H](CO)[C@@H]2c3ccccc3N(C(=O)c3cccc(OC)c3)C[C@@H]21	none (no result: 697 NFkB inh, NR2E3 ag-1, Jurkat NFkB inh, NR2E3 ag-2)
C/C=C/COC(=O)c1[nH]c2c(c1C)C(=O)CC(c1ccc(N(C)C)cc1)C2 (stereo not given)	none
CCOC(=O)N1CCC(NC(=O)c2ccc3c(c2)N=C(CC)c2cc(C)ccc2S3)CC1	none
CCOc1cc(NC(=S)NCc2ccccc2)c(OCC)cc1NC(=O)C(C)C	none
Cc1cccc(C)c1OCc1cc(C(=O)N2CCN(C3CCCC3)CC2)no1	none
CCOc1cc(CNc2ccc3c(c2)OCCO3)cc(Br)c1OC	Jurkat NFkB inh 59 (no result: FGF22 binding) | Jurkat NFkB conf inactive
Cc1nc(-c2ccccc2)sc1-c1ccn[nH]1	none | Jurkat NFkB conf inactive
O=C(NC1CCN(Cc2ccccc2)CC1)c1ccc2c(c1)[nH]c(=O)n2Cc1ccc(F)cc1	Jurkat NFkB inh 64.1 (no result: miR122 inh) | Jurkat NFkB conf inactive
CCn1c(O)c(/C=C2\C=Nc3ccccc32)sc1=Nc1ccc(C)cc1	Jurkat NFkB inh 62 | Jurkat NFkB conf inactive
CCC/C(O)=C1\C(=O)CCCC1=NCCc1c(C)[nH]c2ccc(C)cc12	none
COc1ccc(/C=N/NC(=O)COc2ccccc2-c2ccccc2)cc1	miR122 inh 129, Jurkat NFkB inh 56 (no result: FGF22 binding) | Jurkat NFkB conf 47
CCOC(=O)CSc1nc2cc(OC)ccc2cc1C#N	none (no result: FGF22 binding) | Jurkat NFkB conf inactive
COC(=O)CCCCCCCCC(O)CN(C)C (stereo not given)	none (no result: miR122 inh)

Screens: PubChem, several laboratories
